≈ marks a conversion by molar mass, not a printed value.
How the values were obtained:
[1] = biological target: T1, Orexin/Hypocretin receptor type 1 (Homo sapiens, UniProt O43613); experiment: Antagonist activity at OX1R expressed in dihydrofolate reductase deficient CHO cells assessed as inhibition of orexin A-induced intracellular calcium mobilization by FLIPR assay; type: functional, cell-based
T1 sequence (O43613 whole entry): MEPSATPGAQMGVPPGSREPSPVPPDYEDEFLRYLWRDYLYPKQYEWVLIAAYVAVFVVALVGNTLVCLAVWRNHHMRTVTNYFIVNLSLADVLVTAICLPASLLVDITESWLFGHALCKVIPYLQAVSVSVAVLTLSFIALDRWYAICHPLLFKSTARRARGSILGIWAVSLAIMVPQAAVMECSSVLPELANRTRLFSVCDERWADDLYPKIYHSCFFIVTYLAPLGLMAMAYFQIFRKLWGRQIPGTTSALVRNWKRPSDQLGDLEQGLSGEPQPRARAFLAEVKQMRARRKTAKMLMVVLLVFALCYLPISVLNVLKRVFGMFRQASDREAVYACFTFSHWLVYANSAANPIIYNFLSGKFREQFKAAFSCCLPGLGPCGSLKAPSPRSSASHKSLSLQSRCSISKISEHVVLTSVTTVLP

[2] = Selectivity ratio of IC50 for OX1R to IC50 for OX2R
[3] = biological target: T2, Orexin receptor type 2 (Homo sapiens, UniProt O43614); experiment: Antagonist activity at OX2R expressed in dihydrofolate reductase deficient CHO cells assessed as inhibition of orexin A-induced intracellular calcium mobilization by FLIPR assay; type: functional, cell-based
T2 sequence (O43614 whole entry): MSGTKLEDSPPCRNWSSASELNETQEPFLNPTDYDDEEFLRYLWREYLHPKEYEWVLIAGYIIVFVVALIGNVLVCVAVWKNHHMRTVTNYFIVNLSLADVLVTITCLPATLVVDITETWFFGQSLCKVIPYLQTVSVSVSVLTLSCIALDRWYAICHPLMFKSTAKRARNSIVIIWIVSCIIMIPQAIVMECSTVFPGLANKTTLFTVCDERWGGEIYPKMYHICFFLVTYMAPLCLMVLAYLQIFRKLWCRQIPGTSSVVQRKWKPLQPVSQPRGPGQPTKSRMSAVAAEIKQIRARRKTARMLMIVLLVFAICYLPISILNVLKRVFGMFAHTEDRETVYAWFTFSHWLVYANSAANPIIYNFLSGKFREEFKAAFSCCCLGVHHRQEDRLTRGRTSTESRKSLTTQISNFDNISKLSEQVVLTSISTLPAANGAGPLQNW

[4] = Solubility of the compound in stomach simulated fluid JP1; type: physicochemical
In short: (§1)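 Solubility was measured in the Japanese Pharmacopoeia dissolution fluids. JP1 is the first fluid, an acidic stomach-simulating solution. JP2 is the second fluid, a buffer that mimics intestinal pH.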

[5] = Solubility of the compound in intestine simulated fluid JP2; type: physicochemical; in short: as §1
[6] = Lipophilicity, log D of the compound; type: physicochemical; conditions: octanol/water

SMILES	IC50 [1] [nM]	Ratio IC50 [2]	IC50 [3] [nM]	solubility [4] [µg/mL]	solubility [5] [µg/mL]	logD [6]
O=S(=O)(c1ccccc1)N1CCOC12CCN(c1cnc3ccccc3n1)CC2	1600	7	230			
O=C(Nc1ccccc1)N1CCC2(CC1)OCCN2S(=O)(=O)c1ccccc1	6300	8.9	710	< 70	1700 (≈ 4.23 mM)	1.82
O=C(Nc1ccccc1)N1CCC2(OCCN2S(=O)(=O)c2ccccc2)[C@H](F)C1 (mixture of isomers)	280	1.6	170	45000	34000	2.04
O=C(Nc1ccccc1)N1CCC2(OCCN2S(=O)(=O)c2ccccc2)C(F)(F)C1 (racemic)	> 10000	> 10	1000	21000 (≈ 48 mM)	18000 (≈ 41.1 mM)	1.93

Second part, the compound after the results:

IC50 [1] [nM]	Ratio IC50 [2]	IC50 [3] [nM]	solubility [4] [µg/mL]	solubility [5] [µg/mL]	logD [6]	SMILES
1500	450	3.3	5900 (≈ 12.3 mM)	4500 (≈ 9.38 mM)	1.35	COc1ccc(S(=O)(=O)N2CCOC23CCN(C(=O)Nc2ccccc2)CC3F)cc1OC (stereo not given)
2500	11	220	8500	12000	1.5	O=C(Nc1ccccc1)N1CCC2(OCCN2S(=O)(=O)c2ccccc2)[C@@H](F)C1 (mixture of isomers)
2300	18	130	2100 (≈ 4.67 mM)	2400 (≈ 5.34 mM)	1.75	COc1cccc(S(=O)(=O)N2CCOC23CCN(C(=O)Nc2ccccc2)CC3F)c1 (racemic)
1600	18	87	490 (≈ 1.09 mM)	580 (≈ 1.29 mM)	1.63	COc1ccc(S(=O)(=O)N2CCOC23CCN(C(=O)Nc2ccccc2)CC3F)cc1 (racemic)

From ChEMBL document CHEMBL1909547, “Discovery of spiropiperidine-based potent and selective Orexin-2 receptor antagonists” (Bioorg Med Chem Lett, 2011)
